pIC50: −log10 of the molar value.
Experiments:
[1] = tested on: L929; assay: Cytotoxicity against mouse L929 cells assessed as reduction in cell viability after 72 hrs by MTT assay; format: cell-based; conditions: L929, 72 h
Summary of the method: (§1)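 MTT viability assay. Cancer lines grown in RPMI 1640 and L929 fibroblasts in DMEM, each with 10% FBS, 2 mM glutamine, penicillin/streptomycin, 37 °C, 5% CO2. PBMC were taken from healthy donors by density-gradient centrifugation, kept in RPMI with 20% FBS and stimulated with 2% phytohemagglutinin. Cells were exposed 72 h (0.01–27.32 µM). MTT 0.5 mg/mL for 3 h, absorbance read at 550 nm. IC50 with 95% CI from nonlinear regression; triplicate, ≥3 independent experiments.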

[2] = tested on: SF-295; assay: Cytotoxicity against human SF295 cells assessed as reduction in cell viability after 72 hrs by MTT assay; conditions: SF-295, 72 h
[3] = tested on: NCI-H460; assay: Cytotoxicity against human NCI-H460 cells assessed as reduction in cell viability after 72 hrs by MTT assay; conditions: NCI-H460, 72 h
[4] = tested on: PBMC; assay: Cytotoxicity against human PBMC cells assessed as reduction in cell viability after 72 hrs by MTT assay
[5] = tested on: HL-60; assay: Cytotoxicity against human HL60 cells assessed as reduction in cell viability after 72 hrs by MTT assay; format: functional, cell-based; conditions: HL-60, 72 h; summary of the method: as §1
[6] = tested on: PC-3; assay: Cytotoxicity against human PC3 cells assessed as reduction in cell viability after 72 hrs by MTT assay; format: functional, cell-based; conditions: PC-3, 72 h; summary of the method: as §1
[7] = tested on: HCT-116; assay: Cytotoxicity against human HCT116 cells assessed as reduction in cell viability after 72 hrs by MTT assay; format: functional, cell-based; conditions: HCT-116, 72 h; summary of the method: as §1
[8] = tested on: Jurkat; assay: Cytotoxicity against human Jurkat cell viability after 72 hrs by MTT assay
[9] = tested on: MX1; assay: Cytotoxicity against human MX1 cells assessed as reduction in cell viability after 72 hrs by MTT assay; conditions: MX1, 72 h
[10] = tested on: OVCAR-8; assay: Cytotoxicity against human OVCAR8 cells assessed as reduction in cell viability after 72 hrs by MTT assay; conditions: OVCAR-8, 72 h

Structure (SMILES) | pIC50 [1] | pIC50 [2] | pIC50 [3] | pIC50 [4] | pIC50 [5] | pIC50 [6] | pIC50 [7] | pIC50 [8] | pIC50 [9] | pIC50 [10]
CCOC(=O)Cc1oc2c(c1-c1cc(OC)c(OC)c(OC)c1)C(=O)c1ccccc1C2=O | < 4.95 | 4.99 | < 4.95 | < 4.95 | 5.40 | 5.06 | < 4.95 |  |  | 
Cc1ccc(-c2cn(-c3cccc(Br)c3)c3c2C(=O)c2ccccc2C3=O)cc1 | < 4.88 | < 4.88 | < 4.88 | < 4.88 | < 4.88 | < 4.88 | < 4.88 |  |  | 
CSc1ccc(-c2coc3c2C(=O)c2ccccc2C3=O)cc1 | < 4.81 | 5.46 | 5.33 | < 4.81 | 5.51 | 5.60 | 5.22 | 5.66 | 5.32 | 5.39
CCOC(=O)Cc1c(-c2ccc(C)cc2)c2c(n1-c1ccc(C)cc1)C(=O)c1ccccc1C2=O | < 4.97 | < 4.97 | < 4.97 | < 4.97 | < 4.97 | < 4.97 | < 4.97 |  |  | 
O=C1c2ccccc2C(=O)c2c(-c3cccc4ccccc34)coc21 | 4.89 | 5.35 | 5.42 | < 4.81 | 5.63 | 5.74 | 5.21 | 5.68 | 5.48 | 5.41
CCOC(=O)Cc1oc2c(c1-c1cccc3ccccc13)C(=O)c1ccccc1C2=O | < 4.91 | < 4.91 | < 4.91 | < 4.91 | 5.17 | < 4.91 | < 4.91 |  |  | 
O=C1c2ccccc2C(=O)c2c(-c3ccc(F)cc3)coc21 | 4.87 | 5.20 | 5.36 | < 4.77 | 5.48 | 5.40 | 5.22 | 5.46 | 5.28 | 5.27
CCOC(=O)Cc1c(-c2ccc(Cl)cc2)c2c(n1-c1ccc(OC)cc1)C(=O)c1ccccc1C2=O | < 5.00 | < 5.00 | < 5.00 | < 5.00 | < 5.00 | < 5.00 | < 5.00 |  |  | 
CCOC(=O)Cc1c(-c2ccco2)c2c(n1-c1ccccc1)C(=O)c1ccccc1C2=O | < 4.93 | < 4.93 | < 4.93 | < 4.93 | < 4.93 | < 4.93 | < 4.93 |  |  | 
Cc1ccc(-c2cn(-c3ccc(Br)cc3)c3c2C(=O)c2ccccc2C3=O)cc1 | < 4.92 | < 4.92 | < 4.92 | < 4.92 | < 4.92 | < 4.92 | < 4.92 |  |  | 
CCOC(=O)Cc1oc2c(c1-c1ccc(Cl)cc1)C(=O)c1ccccc1C2=O | < 4.90 | < 4.90 | < 4.90 | < 4.90 | 4.99 | < 4.90 | < 4.90 |  |  | 
CCOC(=O)Cc1c(-c2cc(OC)c(OC)c(OC)c2)c2c(n1-c1cccc(Br)c1)C(=O)c1ccccc1C2=O | < 5.08 | < 5.08 | < 5.08 | < 5.08 | < 5.08 | < 5.08 | < 5.08 |  |  | 
COc1ccc(-c2cn(-c3ccc(OC)cc3)c3c2C(=O)c2ccccc2C3=O)cc1 | < 4.91 | < 4.91 | < 4.91 | < 4.91 | < 4.91 | < 4.91 | < 4.91 |  |  | 
CCCCn1cc(-c2ccc(Cl)cc2)c2c1C(=O)c1ccccc1C2=O | < 4.86 |  |  |  | < 4.86 | < 4.86 | < 4.86 |  |  | 
Cc1ccc(-c2cn(-c3ccc(C)cc3)c3c2C(=O)c2ccccc2C3=O)cc1 | < 4.95 | < 4.95 | < 4.95 | < 4.95 | < 4.95 | < 4.95 | < 4.95 |  |  | 
COc1ccc(-n2cc(-c3ccc(C)cc3)c3c2C(=O)c2ccccc2C3=O)cc1 | < 4.90 | < 4.90 | < 4.90 | < 4.90 | < 4.90 | < 4.90 | < 4.90 |  |  | 
CCOC(=O)Cc1c(-c2ccc(OC)c(OC)c2)c2c(n1-c1ccc(Br)cc1)C(=O)c1ccccc1C2=O | < 4.76 | 5.19 | < 4.76 | < 4.76 | < 4.76 | < 4.76 | < 4.76 |  |  | 
